Measurements taken from ChEMBL document CHEMBL1165943, “Design and synthesis of new anticancer pyrimidines with multiple-kinase inhibitory effect” (Bioorg Med Chem, 2010).

Columns and labels:
MDA-MB-231 = test: Growth inhibition of human MDA-MB-231 cells after 48 hrs by sulforhodamine B assay; type: functional, cell-based; conditions: MDA-MB-231, 48 h
How it was run: (§1)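 Cells grown in RPMI 1640 with 5% FBS and 2 mM L-glutamine, seeded at 5,000–40,000 cells/well according to doubling time. After 24 h, time-zero plates are TCA-fixed. Five concentrations (10-fold or ½log dilutions, DMSO stocks) are applied for 48 h at 37 °C, 5% CO₂. Cells are TCA-fixed, SRB-stained and read at 515 nm. IC₅₀ is taken from [(Ti−Tz)/(C−Tz)]×100 = 50.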

HL-60(TB) [1] = test: Cytotoxicity against human HL-60(TB) cells assessed as cell growth at 0.001 uM after 48 hrs by sulforhodamine B assay; type: functional; conditions: HL-60, 48 h, read-out: Activity
How it was run: (§2)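 Five-concentration HL-60(TB) test in RPMI 1640 with 5% FBS and 2 mM L-glutamine. Cells are plated at 5,000–40,000/well and a TCA-fixed time-zero plate is read at drug addition after 24 h. Drug is dissolved in DMSO and given as five 10-fold or ½log dilutions for 48 h at 37 °C, 5% CO2. Settled cells are fixed with TCA, stained with SRB and read at 515 nm.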

COLO 205 [2] = test: Cytotoxicity against human COLO205 cells assessed as cell growth at 0.001 uM after 48 hrs by sulforhodamine B assay; type: functional; conditions: COLO 205, 48 h, read-out: Activity
How it was run: (§3)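 Cells grown in RPMI 1640 with 5% FBS and 2 mM L-glutamine, seeded at 5,000–40,000 cells/well by doubling time. Time-zero plates TCA-fixed after 24 h. Five concentrations (10-fold or half-log dilutions from DMSO stock) added; 48 h at 37 °C, 5% CO2. Cold TCA fixation (final 10%, 60 min, 4 °C), 0.4% SRB stain, dye solubilized in 10 mM trizma base, A515.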

Malme-3M = test: Cytotoxicity against human MALME-3M cells assessed as cell growth at 0.001 uM after 48 hrs by sulforhodamine B assay; type: functional; conditions: read-out: Activity
OVCAR-5 = test: Cytotoxicity against human OVCAR5 cells assessed as cell growth at 0.001 uM after 48 hrs by sulforhodamine B assay; type: functional; conditions: OVCAR-5, 48 h, read-out: Activity
ACHN = test: Cytotoxicity against human ACHN cells assessed as cell growth at 0.001 uM after 48 hrs by sulforhodamine B assay; type: functional; conditions: read-out: Activity; how it was run: as §3
DU-145 = test: Cytotoxicity against human DU145 cells assessed as cell growth at 0.001 uM after 48 hrs by sulforhodamine B assay; type: functional; conditions: DU-145, 48 h, read-out: Activity
HOP-62 [3] = test: Cytotoxicity against human HOP62 cells assessed as cell growth at 100 nM after 48 hrs by sulforhodamine B assay; type: functional; conditions: HOP-62, 48 h, read-out: Activity
HT-29 [4] = test: Cytotoxicity against human HT-29 cells assessed as cell growth at 100 nM after 48 hrs by sulforhodamine B assay; type: functional; conditions: HT-29, 48 h, read-out: Activity
OVCAR-4 = test: Cytotoxicity against human OVCAR4 cells assessed as cell growth at 100 nM after 48 hrs by sulforhodamine B assay; type: functional; conditions: OVCAR-4, 48 h, read-out: Activity
NCI/ADR-RES = test: Cytotoxicity against human NCI/ADR-RES cells assessed as cell growth at 100 nM after 48 hrs by sulforhodamine B assay; type: functional; conditions: read-out: Activity
SK-OV-3 = test: Cytotoxicity against human SKOV3 cells assessed as cell growth at 100 nM after 48 hrs by sulforhodamine B assay; type: functional; conditions: SK-OV-3, 48 h, read-out: Activity
MOLT-4 = test: Cytotoxicity against human MOLT4 cells assessed as cell growth at 0.01 uM after 48 hrs by sulforhodamine B assay; type: functional; conditions: MOLT-4, 48 h, read-out: Activity
HCT-15 = test: Cytotoxicity against human HCT15 cells assessed as cell growth at 10 uM after 48 hrs by sulforhodamine B assay; type: functional; conditions: HCT-15, 48 h, read-out: Activity
HT-29 [5] = test: Cytotoxicity against human HT-29 cells assessed as cell growth at 0.01 uM after 48 hrs by sulforhodamine B assay; type: functional; conditions: HT-29, 48 h, read-out: Activity
TK-10 = test: Cytotoxicity against human TK10 cells assessed as cell growth at 100 nM after 48 hrs by sulforhodamine B assay; type: functional; conditions: TK-10, 48 h, read-out: Activity
MDA-MB-435 = test: Cytotoxicity against human MDA-MB-435 cells assessed as cell growth at 10 uM after 48 hrs by sulforhodamine B assay; type: functional; conditions: MDA-MB-435, 48 h, read-out: Activity
A498 = test: Cytotoxicity against human A498 cells assessed as cell growth at 10 uM after 48 hrs by sulforhodamine B assay; type: functional; conditions: A498, 48 h, read-out: Activity; how it was run: as §3
HL-60(TB) [6] = test: Cytotoxicity against human HL-60(TB) cells assessed as cell growth at 1 uM after 48 hrs by sulforhodamine B assay; type: functional; conditions: HL-60, 48 h, read-out: Activity; how it was run: as §2
HOP-62 [7] = test: Cytotoxicity against human HOP62 cells assessed as cell growth at 1 uM after 48 hrs by sulforhodamine B assay; type: functional; conditions: HOP-62, 48 h, read-out: Activity
NCI-H322M = test: Cytotoxicity against human NCI-H322M cells assessed as cell growth at 1 uM after 48 hrs by sulforhodamine B assay; type: functional; conditions: read-out: Activity
IGROV-1 = test: Cytotoxicity against human IGROV1 cells assessed as cell growth at 0.01 uM after 48 hrs by sulforhodamine B assay; type: functional; conditions: IGROV-1, 48 h, read-out: Activity
OVCAR-3 = test: Cytotoxicity against human OVCAR-3 cells assessed as cell growth at 0.01 uM after 48 hrs by sulforhodamine B assay; type: functional; conditions: OVCAR-3, 48 h, read-out: Activity
UO-31 = test: Cytotoxicity against human UO31 cells assessed as cell growth at 1 uM after 48 hrs by sulforhodamine B assay; type: functional; conditions: UO-31, 48 h, read-out: Activity
COLO 205 [8] = test: Growth inhibition of human COLO205 cells after 48 hrs by sulforhodamine B assay; type: functional, cell-based; conditions: COLO 205, 48 h; for CC50: read-out: LC50 (the source's name)
How it was run: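 Five-dose SRB assay. Cells in RPMI 1640 with 5% FBS and 2 mM L-glutamine were seeded at 5,000–40,000 cells/well, with a TCA-fixed time-zero plate (Tz) taken at 24 h. Compound stocks were in DMSO, serially diluted 10-fold or ½-log to five concentrations, and incubated 48 h at 37 °C. Plates were stained with SRB and read at 515 nm. IC₅₀ was taken where [(Ti−Tz)/(C−Tz)]×100 = 50.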

SNB-19 = test: Growth inhibition of human SNB19 cells after 48 hrs by sulforhodamine B assay; type: functional, cell-based; conditions: SNB-19, 48 h; for CC50: read-out: LC50 (the source's name); how it was run: as §1
SK-MEL-2 = test: Growth inhibition of human SK-MEL-2 cells after 48 hrs by sulforhodamine B assay; type: functional, cell-based; conditions: SK-MEL-2, 48 h; for CC50: read-out: LC50 (the source's name); how it was run: as §1

## CC(=O)Nc1cccc(-c2ccc(-c3ccnc(NC(=O)Nc4cc(C(F)(F)F)cc(C(F)(F)F)c4)n3)cn2)c1.Cl
MDA-MB-231
  GI50: 3.72 µM
  IC50: 3.72 µM
  LC50: 62 µM
  TGI: 19.7 µM
HL-60(TB) [1]
  growth at 0.001 µM: 95%
COLO 205 [2]
  growth at 0.001 µM: 103%
Malme-3M
  growth at 0.001 µM: 92%
OVCAR-5
  growth at 0.001 µM: 97%
ACHN
  growth at 0.001 µM: 101%
DU-145
  growth at 0.001 µM: 112%
HOP-62 [3]
  growth at 0.1 µM: 100%
HT-29 [4]
  growth at 0.1 µM: 101%
OVCAR-4
  growth at 0.1 µM: 61%
NCI/ADR-RES
  growth at 0.1 µM: 93%
SK-OV-3
  growth at 0.1 µM: 94%
MOLT-4
  growth at 0.01 µM: 90%
HCT-15
  growth at 10 µM: -86%
HT-29 [5]
  growth at 0.01 µM: 100%
TK-10
  growth at 0.1 µM: 105%
MDA-MB-435
  growth at 10 µM: -27%
A498
  growth at 10 µM: -77%
HL-60(TB) [6]
  growth at 1 µM: 28%
HOP-62 [7]
  growth at 1 µM: 27%
NCI-H322M
  growth at 1 µM: 12%
IGROV-1
  growth at 0.01 µM: 95%
OVCAR-3
  growth at 0.01 µM: 105%
UO-31
  growth at 1 µM: 48%
COLO 205 [8]
  GI50: 11 µM
  IC50: 11 µM
  TGI: > 100 µM
  CC50: > 100 µM
SNB-19
  GI50: 4.57 µM
  IC50: 4.57 µM
  TGI: 17.8 µM
  CC50: 47.4 µM
SK-MEL-2
  GI50: 5.65 µM
  IC50: 5.65 µM
  TGI: 19.8 µM
  CC50: 52.4 µM

## CC(=O)c1ccccc1-c1ccc(-c2ccnc(NC(=O)Nc3cc(N4CCOCC4)cc(C(F)(F)F)c3)n2)cn1
MDA-MB-231
  IC50: 3.1 µM
  LC50: > 100 µM
  TGI: > 100 µM
HL-60(TB) [1]
  growth at 0.001 µM: 92%
COLO 205 [2]
  growth at 0.001 µM: 109%
Malme-3M
  growth at 0.001 µM: 94%
OVCAR-5
  growth at 0.001 µM: 94%
ACHN
  growth at 0.001 µM: 97%
DU-145
  growth at 0.001 µM: 100%
HOP-62 [3]
  growth at 0.1 µM: 100%
HT-29 [4]
  growth at 0.1 µM: 98%
OVCAR-4
  growth at 0.1 µM: 92%
NCI/ADR-RES
  growth at 0.1 µM: 75%
SK-OV-3
  growth at 0.1 µM: 118%
MOLT-4
  growth at 0.01 µM: 76%
HCT-15
  growth at 10 µM: 87%
HT-29 [5]
  growth at 0.01 µM: 105%
TK-10
  growth at 0.1 µM: 100%
MDA-MB-435
  growth at 10 µM: 91%
A498
  growth at 10 µM: 98%
HL-60(TB) [6]
  growth at 1 µM: 88%
HOP-62 [7]
  growth at 1 µM: 21%
NCI-H322M
  growth at 1 µM: 88%
IGROV-1
  growth at 0.01 µM: 96%
OVCAR-3
  growth at 0.01 µM: 95%
UO-31
  growth at 1 µM: 82%
COLO 205 [8]
  GI50: > 63.2 µM
  IC50: > 100 µM
  TGI: > 100 µM
  CC50: > 100 µM
SNB-19
  GI50: 9.04 µM
  IC50: 38.7 µM
  TGI: > 100 µM
  CC50: > 100 µM
SK-MEL-2
  GI50: > 100 µM
  IC50: 15.9 µM
  TGI: 75.5 µM
  CC50: > 100 µM
